ChEMBL document CHEMBL1139620, “Synthesis of a small library of diketopiperazines as potential inhibitors of calpain” (Bioorg Med Chem Lett, 2005)
Blank lines part the entries; values can stand above or below the compound they belong to. Where a SMILES comes first, the peptide text is derived from it. [ ]: non-standard residue; d: D form. The star is where a group is joined. ξ: configuration not given here. ξF = NC(Cc1ccccc1)C(=O)O; Cbz = O=C(OCc1ccccc1)*

Key:
[1] = target: T1, Calpain-1 catalytic subunit (Homo sapiens) (UniProt P07384); experiment: Percent inhibition of human calpain 1 at 120 uM; Inhibition within […]
T1 sequence (whole entry): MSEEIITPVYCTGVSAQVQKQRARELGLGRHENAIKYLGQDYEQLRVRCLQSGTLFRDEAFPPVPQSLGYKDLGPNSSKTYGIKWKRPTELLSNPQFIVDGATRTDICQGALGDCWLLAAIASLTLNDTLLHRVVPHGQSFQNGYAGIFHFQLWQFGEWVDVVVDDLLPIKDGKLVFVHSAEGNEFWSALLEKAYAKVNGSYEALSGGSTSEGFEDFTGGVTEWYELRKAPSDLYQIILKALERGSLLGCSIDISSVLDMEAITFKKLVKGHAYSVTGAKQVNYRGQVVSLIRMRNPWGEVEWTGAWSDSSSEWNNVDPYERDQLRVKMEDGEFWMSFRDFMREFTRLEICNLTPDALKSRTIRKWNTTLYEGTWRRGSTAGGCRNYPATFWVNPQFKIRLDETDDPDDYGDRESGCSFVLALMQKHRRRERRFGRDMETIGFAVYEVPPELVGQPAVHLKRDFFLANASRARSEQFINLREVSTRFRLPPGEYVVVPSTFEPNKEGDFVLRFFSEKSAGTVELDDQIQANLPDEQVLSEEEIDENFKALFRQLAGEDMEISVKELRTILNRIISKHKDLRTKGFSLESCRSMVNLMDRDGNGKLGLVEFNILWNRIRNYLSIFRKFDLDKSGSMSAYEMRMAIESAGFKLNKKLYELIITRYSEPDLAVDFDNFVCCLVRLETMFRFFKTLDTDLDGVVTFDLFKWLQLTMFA
How it was run: (§1)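 Recombinant human calpain I expressed in baculovirus, continuous fluorescence assay with Suc-Leu-Tyr-AMC (8 mM stock) in Tris 50 mM pH 7.3, EDTA 0.5 mM, βME 10 mM. Started with CaCl2 (40 mM stock). Ex 380/em 460 nm, linear for at least 2 min. Percent inhibition is the drop in initial rate against DMSO-only controls at the highest concentration tested. Values are within 10%.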

[2] = target: T1, Calpain-1 catalytic subunit (Homo sapiens); experiment: Percent inhibition of human calpain 1 at 350 uM; Inhibition within […]; how it was run: as §1
[3] = target: T1, Calpain-1 catalytic subunit (Homo sapiens); experiment: Percent inhibition of recombinant human calpain 1 at highest concentration of 150 uM; Inhibition values are within […]; how it was run: as §1
[4] = target: T1, Calpain-1 catalytic subunit (Homo sapiens); experiment: Percent inhibition of human calpain 1 at 300 uM; Inhibition within […]; how it was run: as §1
[5] = target: T1, Calpain-1 catalytic subunit (Homo sapiens); experiment: Percent inhibition of human calpain 1 at 210 uM; Inhibition within […]; how it was run: as §1
[6] = target: T1, Calpain-1 catalytic subunit (Homo sapiens); experiment: Percent inhibition of human calpain 1 at 190 uM; Inhibition within […]; how it was run: as §1
[7] = target: T1, Calpain-1 catalytic subunit (Homo sapiens); experiment: Percent inhibition of human calpain 1 at 500 uM; Inhibition within […]; how it was run: as §1
[8] = Concentration required for inhibition of calpain
How it was run: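 Calpain I (recombinant human, baculovirus-expressed) was hydrolysing Suc-Leu-Tyr-AMC in Tris 50 mM pH 7.3 with EDTA 0.5 mM and βME 10 mM, activated by CaCl2 (40 mM stock). Fluorescence was followed continuously at ex 380/em 460 nm. The value is the concentration giving a 50% decrease in initial hydrolysis rate relative to DMSO controls.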

[9] = target: T1, Calpain-1 catalytic subunit (Homo sapiens); experiment: Percent inhibition of human calpain 1 at 160 uM; Inhibition within […]; how it was run: as §1
[10] = target: T1, Calpain-1 catalytic subunit (Homo sapiens); experiment: Percent inhibition of human calpain 1 at 130 uM; Inhibition within […]; how it was run: as §1
[11] = target: T1, Calpain-1 catalytic subunit (Homo sapiens); experiment: Percent inhibition of human calpain 1 at 170 uM; Inhibition within […]; how it was run: as §1
[12] = target: T1, Calpain-1 catalytic subunit (Homo sapiens); experiment: Percent inhibition of human calpain 1 at 580 uM; Inhibition within […]; how it was run: as §1
[13] = target: T1, Calpain-1 catalytic subunit (Homo sapiens); experiment: Percent inhibition of human calpain 1 at 110 uM; Inhibition within […]; how it was run: as §1
[14] = target: T1, Calpain-1 catalytic subunit (Homo sapiens); experiment: Percent inhibition of human calpain 1 at 550 uM; Inhibition within […]; how it was run: as §1
[15] = target: T1, Calpain-1 catalytic subunit (Homo sapiens); experiment: Percent inhibition of human calpain 1 at 90 uM; Inhibition within […]; how it was run: as §1
[16] = target: T1, Calpain-1 catalytic subunit (Homo sapiens); experiment: Percent inhibition of human calpain 1 at highest 200 uM; Inhibition within […]; how it was run: as §1
[17] = target: T1, Calpain-1 catalytic subunit (Homo sapiens); experiment: Percent inhibition of human calpain 1 at 360 uM; Inhibition within […]; how it was run: as §1
[18] = target: T1, Calpain-1 catalytic subunit (Homo sapiens); experiment: Percent inhibition of human calpain 1 at 100 uM; Inhibition within […]; how it was run: as §1
[19] = target: T1, Calpain-1 catalytic subunit (Homo sapiens); experiment: Percent inhibition of human calpain 1 at 180 uM; Inhibition within […]; how it was run: as §1
[20] = Binding affinity for rat erythrocyte calpain
[21] = target: T1, Calpain-1 catalytic subunit (Homo sapiens); experiment: Percent inhibition of human calpain 1 at 680 uM; Inhibition within […]; how it was run: as §1
[22] = target: T1, Calpain-1 catalytic subunit (Homo sapiens); experiment: Percent inhibition of human calpain 1 at 280 uM; Inhibition within […]; how it was run: as §1
[23] = target: T1, Calpain-1 catalytic subunit (Homo sapiens); experiment: Percent inhibition of human calpain 1 at 610 uM; Inhibition within […]; how it was run: as §1
[24] = target: T1, Calpain-1 catalytic subunit (Homo sapiens); experiment: Percent inhibition of human calpain 1 at 650 uM; Inhibition within […]; how it was run: as §1
[25] = target: T1, Calpain-1 catalytic subunit (Homo sapiens); experiment: Percent inhibition of human calpain 1 at 920 uM; Inhibition within […]; how it was run: as §1
[26] = target: T1, Calpain-1 catalytic subunit (Homo sapiens); experiment: Percent inhibition of human calpain 1 at 97 uM; Inhibition within […]; how it was run: as §1

- inhibition [1]: 0%
Compound: O=C1N[C@@H](Cc2ccc(O)cc2)C(=O)N[C@H]1COCc1ccccc1

- inhibition [2]: 0%
Compound: Cc1ccc(S(=O)(=O)/N=C(/N)NCCC[C@@H]2NC(=O)[C@H](Cc3ccccc3)NC2=O)cc1

- inhibition [3]: 0%
Compound: O=C1N[C@@H](Cc2c[nH]c3ccccc23)C(=O)N[C@H]1Cc1ccc(O)cc1

- inhibition [4]: 0%
Compound: O=C1N[C@@H](Cc2ccccc2)C(=O)N[C@H]1COCc1ccccc1

- inhibition [5]: 0%
Compound: COC(=O)C[C@H]1NC(=O)[C@H](Cc2ccc(O)cc2)NC1=O

- inhibition [6]: 30%
Compound: C[C@H](O)[C@@H]1NC(=O)[C@H](Cc2ccccc2)NC1=O

- inhibition [1]: 0%
Compound: COC(=O)C[C@@H]1NC(=O)[C@H](Cc2ccc(OCc3ccccc3)cc2)NC1=O

- inhibition [7]: 0%
Compound: O=C1N[C@@H](Cc2ccc(O)cc2)C(=O)N[C@H]1Cc1ccc(O)cc1

- IC50 [8]: 7100 nM
Compound: COc1c([C@@H](O)CC(C)C)ccc2c1C(=O)OCc1cc(C)cc(O)c1O2 [PENICILLIDE]

- inhibition [9]: 13%
Compound: COC(=O)C[C@@H]1NC(=O)[C@H](Cc2ccccc2)NC1=O

- inhibition [2]: 50%
Compound: CN1C(=O)[C@H](Cc2ccc(OCc3ccccc3)cc2)N(C)C(=O)[C@@H]1Cc1ccc(OCc2ccccc2)cc1

- IC50 [8]: 400 nM
Compound: O=C(O)/C(S)=C/c1ccc(I)cc1

- inhibition [4]: 0%
Compound: CN1C(=O)[C@H](Cc2ccccc2)N(C)C(=O)[C@@H]1Cc1ccccc1

- inhibition [10]: 0%
Compound: CC(C)C[C@@H]1NC(=O)[C@H](Cc2ccccc2)NC1=O

- inhibition [11]: 0%
Compound: Cc1ccc(S(=O)(=O)/N=C(/N)NCCC[C@@H]2NC(=O)[C@H](Cc3ccc(O)cc3)NC2=O)cc1

- inhibition [12]: 0%
Compound: C[C@H](O)[C@@H]1NC(=O)[C@H](Cc2ccc(O)cc2)NC1=O

- inhibition [13]: 0%
Compound: CC(C)C[C@@H]1NC(=O)[C@H](COCc2ccccc2)NC1=O

- inhibition [14]: 0%
- IC50 [8]: 1300 nM
Compound: CC(C)c1ncc(Cc2ccccc2)nc1O

- inhibition [3]: 0%
Compound: COC(=O)C[C@@H]1NC(=O)[C@H](COCc2ccccc2)NC1=O

- inhibition [15]: 25%
Compound: COC(=O)C[C@@H]1NC(=O)[C@H](Cc2ccc(O)cc2)NC1=O

- inhibition [16]: 0%
Compound: CC(C)[C@@H]1NC(=O)[C@H](Cc2ccc(OCc3ccccc3)cc2)NC1=O

- inhibition [17]: 0%
Compound: CN1C(=O)[C@H](Cc2ccc(O)cc2)N(C)C(=O)[C@@H]1Cc1ccccc1

- inhibition [18]: 0%
Compound: O=C1N[C@@H](Cc2c[nH]c3ccccc23)C(=O)N[C@H]1Cc1ccccc1

- inhibition [19]: 0%
Compound: O=C1N[C@@H](Cc2c[nH]c3ccccc23)C(=O)N[C@H]1Cc1c[nH]c2ccccc12

- inhibition [16]: 0%
Compound: O=C1N[C@@H](Cc2c[nH]c3ccccc23)C(=O)N[C@H]1COCc1ccccc1

- Ki [20]: 10 nM
Compound: CC(C)[C@H](NC(=O)OCc1ccccc1)C(=O)NC(C=O)Cc1ccccc1 (stereo partly drawn) (Cbz-Val-[ξF]-aldehyde)

- inhibition [21]: 0%
- IC50 [8]: 800 nM
Compound: CN1C(=O)[C@H](Cc2ccc(O)cc2)N(C)C(=O)[C@@H]1Cc1ccc(O)cc1

- inhibition [6]: 0%
Compound: CC(C)C[C@@H]1NC(=O)[C@H](Cc2ccc(O)cc2)NC1=O

- inhibition [22]: 0%
Compound: O=C1N[C@@H](Cc2ccccc2)C(=O)N[C@H]1Cc1ccccc1

- inhibition [23]: 25%
Compound: COC(=O)C[C@H]1NC(=O)[C@H](Cc2ccccc2)NC1=O

- inhibition [24]: 50%
Compound: O=C1N[C@@H](Cc2ccc(OCc3ccccc3)cc2)C(=O)N[C@H]1Cc1ccccc1

- inhibition [19]: 0%
Compound: O=C1N[C@@H](Cc2ccc(O)cc2)C(=O)N[C@H]1Cc1ccccc1

- inhibition [25]: 0%
Compound: CC(C)C[C@@H]1NC(=O)[C@H](Cc2c[nH]c3ccccc23)NC1=O

- inhibition [26]: 50%
Compound: O=C1N[C@@H](Cc2ccc(OCc3ccccc3)cc2)C(=O)N[C@H]1Cc1ccc(OCc2ccccc2)cc1
